{
  "source": "ChEMBL document CHEMBL2034894",
  "about": "“The structures of three metabolites of the algal hepatotoxin okadaic acid produced by oxidation with human cytochrome P450” (Bioorg Med Chem, 2012)",
  "key": {"[1]": {"test": "Inhibition of PP2A using p-NPP as substrate pretreated for 1 hr by spectrophotometry"}, "[2]": {"test": "Inhibition of protein phosphatase 1"}, "[3]": {"test": "Irreversible inhibition of PP2A using p-NPP as substrate assessed as recovery of enzyme activity pretreated for 1 hr followed by 4 hrs dialysis by spectrophotometry", "procedure,_shortened": "(§1)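 PP2A (0.07 U) was mixed 1:1 by volume with inhibitor solutions in 5% MeOH/H2O (20–100 µM before mixing) at 37 °C; controls got 5% MeOH/H2O alone. Buffer: 50 mM Tris, 2 mM MnCl2, 1.1 mM EDTA, 1.3 mM DTT, 0.125 mg/mL BSA. Samples were dialysed against buffer for 4 h at 5–7 °C, then given p-NPP (7.8 mM final) for 2 h at 37 °C; A405 read against control.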"}, "[4]": {"test": "Reversible inhibition of PP2A using p-NPP as substrate assessed as recovery of enzyme activity at 80 uM […] followed by 4 hrs dialysis by spectrophotometry relative to control", "design": "scale not given: the % may be the effect or the level left"}, "[5]": {"test": "Reversible inhibition of PP2A using p-NPP as substrate assessed as recovery of enzyme activity at 100 uM pretreated for […] followed by 4 hrs dialysis by spectrophotometry relative to control", "design": "scale not given: the % may be the effect or the level left", "procedure,_shortened": "as §1"}},
  "note": "The source made the active and inactive calls. No cut-off for these calls is given here. Numbered stars: 1 amine (or outer) side, 2 acyl side, 3 side chain; on linkers, the order of the positions; unused ones are H or OH. Bridge positions count the residues as written; N and C are the ends. Square brackets hold non-standard residues; d marks the D form. Peptide text beside a SMILES is read from it. Adda = CO[C@@H](Cc1ccccc1)[C@@H](C)/C=C(C)/C=C/[C@H](N[*:1])[C@H](C)C(=O)[*:2]; dAsp(3S-Me) = C[C@H](C(=O)[*:3])[C@@H](N[*:1])C(=O)[*:2]; d(γGlu) = O=C(O)[C@@H](CCC(=O)[*:2])N[*:1]; NMeDha = C=C(NC)C(=O)O",
  "data": [
    {"smiles": "C=C1[C@@H](O)[C@@H]2O[C@]3(CC[C@H](/C=C/[C@@H](C)[C@@H]4CC(C)=C[C@@]5(O[C@H](C[C@@](C)(O)C(=O)O)CC[C@H]5O)O4)O3)CC[C@H]2O[C@@H]1[C@@H](O)C[C@H](C)[C@H]1O[C@@]2(CCCCO2)CC[C@H]1C", "values": [
      {"measurement": "inhibition", "setting": "[1]", "value": "Active"},
      {"measurement": "inhibition", "setting": "[2]", "value": "Active"}
    ]},
    {"smiles": "C=C1[C@@H](O)[C@@H]2O[C@]3(CC[C@H](/C=C/[C@@H](C)[C@@H]4CC(C)=C[C@@]5(O[C@H](C[C@@](C)(O)C(=O)O)CC[C@H]5O)O4)O3)CC[C@H]2O[C@@H]1[C@@H](O)C[C@H](C)[C@H]1O[C@]2(CC[C@H]1C)CC(O)CCO2", "note": "(stereo partly specified)", "values": [
      {"measurement": "IC50", "setting": "[1]", "value": 0.94, "unit": "nM"},
      {"measurement": "inhibition", "setting": "[2]", "value": "Active"}
    ]},
    {"smiles": "C=C1C(=O)N[C@H](C)C(=O)N[C@@H](CC(C)C)C(=O)N[C@@H](C(=O)O)[C@H](C)C(=O)N[C@@H](CCCNC(=N)N)C(=O)N[C@@H](/C=C/C(C)=C/[C@H](C)[C@H](Cc2ccccc2)OC)[C@H](C)C(=O)N[C@@H](C(=O)O)CCC(=O)N1C", "note": "(R[Adda][d(γGlu)][NMeDha][dA]L[dAsp(3S-Me)]-OH; lactam N-7)", "values": [
      {"measurement": "inhibition", "setting": "[3]", "value": "Active"}
    ]},
    {"smiles": "C=C1[C@@H](O)[C@@H]2O[C@]3(CC[C@H](/C=C/[C@@H](C)[C@@H]4CC(C=O)=C[C@@]5(O[C@H](C[C@@](C)(O)C(=O)O)CC[C@H]5O)O4)O3)CC[C@H]2O[C@@H]1[C@@H](O)C[C@H](C)[C@H]1O[C@@]2(CCCCO2)CC[C@H]1C", "values": [
      {"measurement": "IC50", "setting": "[1]", "value": 3.98, "unit": "nM"},
      {"measurement": "Activity", "setting": "[4]", "value": 117, "unit": "%"},
      {"measurement": "inhibition", "setting": "[2]", "value": "Active"}
    ]},
    {"smiles": "C=C1[C@@H](O)[C@@H]2O[C@]3(CC[C@H](/C=C/[C@@H](C)[C@@H]4CC(CO)=C[C@@]5(O[C@H](C[C@@](C)(O)C(=O)O)CC[C@H]5O)O4)O3)CC[C@H]2O[C@@H]1[C@@H](O)C[C@H](C)[C@H]1O[C@@]2(CCCCO2)CC[C@H]1C", "values": [
      {"measurement": "IC50", "setting": "[1]", "value": 1.34, "unit": "nM"},
      {"measurement": "Activity", "setting": "[5]", "value": 113, "unit": "%"},
      {"measurement": "inhibition", "setting": "[2]", "value": "Active"}
    ]}
  ]
}
